# Results as given in ChEMBL document CHEMBL4251567 (Eur J Med Chem, 2018).
# Experiments:
# [1] = target: Histone deacetylase; assay: Inhibition of HDAC in human HeLa-S3 cell lysates preincubated for 15 mins followed by HDAC-Glo substrate addition measured after 35 mins by fluorimetric method; assay type: protein assay
# [2] = target: T1, Histone deacetylase (Homo sapiens) (UniProt Q13547+O15379+Q9UBN7+Q92769+Q9UQL6+Q8WUI4+Q9BY41+Q96DB2+P56524+Q9UKV0+Q969S8); assay: Inhibition of HDAC in human HeLa-S3 cell lysates assessed as residual activity at 2 x 10^-4 M preincubated for 15 mins followed by HDAC-Glo substrate addition measured after 35 mins by fluorimetric method relative to control; assay type: protein assay
# How it was run: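 Lysate (1 μg total protein) in HDAC-Glo buffer was preincubated with inhibitor in DMSO for 15 min at room temperature. HDAC-Glo substrate/developer reagent was added and luminescence read after 35 min. Concentrations are final. Signal corrected for a no-lysate blank; % of DMSO control.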
# [3] = target: T1, Histone deacetylase (Homo sapiens); assay: Inhibition of HDAC in human HeLa-S3 cell lysates assessed as residual activity at 1 x 10^-4 M preincubated for 15 mins followed by HDAC-Glo substrate addition measured after 35 mins by […] relative to control; assay type: protein assay
# [4] = target: T1, Histone deacetylase (Homo sapiens); assay: Inhibition of HDAC in human HeLa-S3 cell lysates assessed as residual activity at 2.5 x 10^-5 M preincubated for 15 mins followed by HDAC-Glo substrate addition measured after 35 mins by […] relative to control; assay type: protein assay
# [5] = target: T1, Histone deacetylase (Homo sapiens); assay: Inhibition of HDAC in human HeLa-S3 cell lysates assessed as residual activity at 1.25 x 10^-5 M preincubated for 15 mins followed by HDAC-Glo substrate addition measured after 35 mins by […] relative to control; assay type: protein assay
# [6] = target: T2, Histone deacetylase 8 (Homo sapiens) (UniProt Q9BY41); assay: Inhibition of human recombinant full-length C-terminal His-tagged HDAC8 expressed in baculovirus infected Sf9 insect cell assessed as remaining activity at 4 x 10^-7 M preincubated for 15 mins followed by HDAC-Glo substrate addition measured after 30 mins by fluorimetric method rel;ative to control
# T2 sequence (whole entry): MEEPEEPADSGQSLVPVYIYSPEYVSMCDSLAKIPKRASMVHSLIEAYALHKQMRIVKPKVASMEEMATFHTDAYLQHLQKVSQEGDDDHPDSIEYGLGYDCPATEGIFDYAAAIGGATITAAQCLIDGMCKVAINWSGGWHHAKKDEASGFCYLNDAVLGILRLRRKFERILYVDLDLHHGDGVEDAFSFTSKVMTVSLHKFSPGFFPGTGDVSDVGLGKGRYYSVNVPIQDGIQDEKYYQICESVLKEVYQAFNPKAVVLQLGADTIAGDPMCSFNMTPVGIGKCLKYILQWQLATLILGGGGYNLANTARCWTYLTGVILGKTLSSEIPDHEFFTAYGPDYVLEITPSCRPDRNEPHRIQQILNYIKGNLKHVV
# How it was run: (§1)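 Recombinant HDAC8 (75 ng) preincubated 15 min at RT with inhibitor in DMSO in HDAC-Glo buffer. HDAC-Glo reagent added and luminescence read 30 min later. Background taken from a reaction without enzyme; activity as % of DMSO control.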
# [7] = target: T2, Histone deacetylase 8 (Homo sapiens); assay: Inhibition of human recombinant full-length C-terminal His-tagged HDAC8 expressed in baculovirus infected Sf9 insect cell assessed as remaining activity at 8 x 10^-7 M preincubated for 15 mins followed by HDAC-Glo substrate addition measured after 30 mins by fluorimetric method rel;ative to control; how it was run: as §1
# [8] = target: Histone deacetylase 1 (Homo sapiens) (UniProt Q13547); assay: Inhibition of HDAC1 in human HeLa-S3 cell lysates assessed as remaining activity at 4.8 x 10^-5 M preincubated for 15 mins followed by HDAC-Glo substrate addition measured after 30 to 40 mins by […] relative to control
# Histone deacetylase 1 (Homo sapiens), sequence (Q13547 whole entry): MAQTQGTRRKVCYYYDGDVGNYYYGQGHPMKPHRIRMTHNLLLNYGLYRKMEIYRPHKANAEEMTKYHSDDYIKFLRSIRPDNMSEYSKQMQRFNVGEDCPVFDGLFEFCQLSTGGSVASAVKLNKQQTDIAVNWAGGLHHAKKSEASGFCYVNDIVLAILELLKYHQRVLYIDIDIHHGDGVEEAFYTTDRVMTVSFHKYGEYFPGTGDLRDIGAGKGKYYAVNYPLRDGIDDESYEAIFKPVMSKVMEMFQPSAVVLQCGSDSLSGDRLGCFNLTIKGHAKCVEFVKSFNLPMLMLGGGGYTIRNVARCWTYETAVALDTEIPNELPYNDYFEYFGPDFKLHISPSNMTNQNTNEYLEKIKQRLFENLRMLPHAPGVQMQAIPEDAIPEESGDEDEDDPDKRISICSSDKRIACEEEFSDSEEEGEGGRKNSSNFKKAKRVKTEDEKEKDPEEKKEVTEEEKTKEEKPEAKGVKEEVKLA
# How it was run: (§2)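 HDAC1 was captured from HeLa-S3 lysate (100 μg/mL) onto wells precoated with anti-HDAC1 antibody (10 μg/mL, carbonate buffer pH 9.4) and milk-blocked, 1 h at 4 °C, then washed. Inhibitor in DMSO was added in HDAC-Glo buffer for 15 min at room temperature. HDAC-Glo reagent was added and luminescence read after 30-40 min. Concentrations are final. No-antibody background subtracted; % of DMSO control.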
# [9] = target: Histone deacetylase 1 (Homo sapiens) (UniProt Q13547); assay: Inhibition of HDAC1 in human HeLa-S3 cell lysates assessed as remaining activity at 2.4 x 10^-5 M preincubated for 15 mins followed by HDAC-Glo substrate addition measured after 30 to 40 mins by […] relative to control; how it was run: as §2
# [10] = target: Histone deacetylase 1 (Homo sapiens) (UniProt Q13547); assay: Inhibition of HDAC1 in human HeLa-S3 cell lysates assessed as remaining activity at 1.2 x 10^-5 M preincubated for 15 mins followed by HDAC-Glo substrate addition measured after 30 to 40 mins by […] relative to control; how it was run: as §2
# [11] = target: Histone deacetylase 1 (Homo sapiens) (UniProt Q13547); assay: Inhibition of HDAC1 in human HeLa-S3 cell lysates assessed as remaining activity at 6 x 10^-6 M preincubated for 15 mins followed by HDAC-Glo substrate addition measured after 30 to 40 mins by […] relative to control; how it was run: as §2
# [12] = target: Histone deacetylase 1 (Homo sapiens) (UniProt Q13547); assay: Inhibition of HDAC1 in human HeLa-S3 cell lysates assessed as remaining activity at 3 x 10^-6 M preincubated for 15 mins followed by HDAC-Glo substrate addition […] relative to control
# [13] = target: Histone deacetylase 2 (Homo sapiens) (UniProt Q92769); assay: Inhibition of HDAC2 in human HeLa-S3 cell lysates assessed as remaining activity at 4.8 x 10^-5 M preincubated for 15 mins followed by HDAC-Glo substrate addition measured after 30 to 40 mins by […] relative to control
# Histone deacetylase 2 (Homo sapiens), sequence (Q92769 whole entry, canonical isoform): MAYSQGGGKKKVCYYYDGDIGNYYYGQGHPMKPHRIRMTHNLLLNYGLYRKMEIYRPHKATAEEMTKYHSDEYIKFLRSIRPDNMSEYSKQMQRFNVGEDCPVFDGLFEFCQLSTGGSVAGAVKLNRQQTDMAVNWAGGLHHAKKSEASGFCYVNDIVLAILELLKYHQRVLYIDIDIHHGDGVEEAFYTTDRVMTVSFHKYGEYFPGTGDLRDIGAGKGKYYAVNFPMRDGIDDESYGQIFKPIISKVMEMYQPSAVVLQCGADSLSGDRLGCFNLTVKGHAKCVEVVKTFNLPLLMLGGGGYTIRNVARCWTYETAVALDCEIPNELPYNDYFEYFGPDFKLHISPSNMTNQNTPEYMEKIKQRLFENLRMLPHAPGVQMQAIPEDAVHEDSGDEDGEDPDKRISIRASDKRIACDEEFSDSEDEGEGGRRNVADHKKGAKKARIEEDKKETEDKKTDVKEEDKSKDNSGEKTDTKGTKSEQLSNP
# How it was run: (§3)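 Same antibody-capture format as the other class I isoforms. HeLa-S3 lysate added at 100 μg/mL for HDAC1 and HDAC2, 1 h at 4 °C, then washed. Inhibitor in DMSO preincubated 15 min at RT; HDAC-Glo reagent added and luminescence read after 30-40 min. Concentrations are final. Signal corrected against a well without antibody; activity expressed as % of DMSO control.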
# [14] = target: Histone deacetylase 2 (Homo sapiens) (UniProt Q92769); assay: Inhibition of HDAC2 in human HeLa-S3 cell lysates assessed as remaining activity at 2.4 x 10^-5 M preincubated for 15 mins followed by HDAC-Glo substrate addition measured after 30 to 40 mins by fluorimetric method relative to control; how it was run: as §3
# [15] = target: Histone deacetylase 2 (Homo sapiens) (UniProt Q92769); assay: Inhibition of HDAC2 in human HeLa-S3 cell lysates assessed as remaining activity at 1.2 x 10^-5 M preincubated for 15 mins followed by HDAC-Glo substrate addition measured after 30 to 40 mins by […] relative to control; how it was run: as §3
# [16] = target: Histone deacetylase 2 (Homo sapiens) (UniProt Q92769); assay: Inhibition of HDAC2 in human HeLa-S3 cell lysates assessed as remaining activity at 6 x 10^-6 M preincubated for 15 mins followed by HDAC-Glo substrate addition measured after 30 to 40 mins by […] relative to control; how it was run: as §3
# [17] = target: Histone deacetylase 2 (Homo sapiens) (UniProt Q92769); assay: Inhibition of HDAC2 in human HeLa-S3 cell lysates assessed as remaining activity at 3 x 10^-6 M preincubated for 15 mins followed by HDAC-Glo substrate addition measured after 30 to 40 mins by fluorimetric method relative to control; how it was run: as §3
# [18] = target: Histone deacetylase 3 (Homo sapiens) (UniProt O15379); assay: Inhibition of HDAC3 in human HeLa-S3 cell lysates assessed as remaining activity at 4.8 x 10^-5 M preincubated for 15 mins followed by HDAC-Glo substrate addition measured after 30 to 40 mins by […] relative to control
# Histone deacetylase 3 (Homo sapiens), sequence (O15379 whole entry): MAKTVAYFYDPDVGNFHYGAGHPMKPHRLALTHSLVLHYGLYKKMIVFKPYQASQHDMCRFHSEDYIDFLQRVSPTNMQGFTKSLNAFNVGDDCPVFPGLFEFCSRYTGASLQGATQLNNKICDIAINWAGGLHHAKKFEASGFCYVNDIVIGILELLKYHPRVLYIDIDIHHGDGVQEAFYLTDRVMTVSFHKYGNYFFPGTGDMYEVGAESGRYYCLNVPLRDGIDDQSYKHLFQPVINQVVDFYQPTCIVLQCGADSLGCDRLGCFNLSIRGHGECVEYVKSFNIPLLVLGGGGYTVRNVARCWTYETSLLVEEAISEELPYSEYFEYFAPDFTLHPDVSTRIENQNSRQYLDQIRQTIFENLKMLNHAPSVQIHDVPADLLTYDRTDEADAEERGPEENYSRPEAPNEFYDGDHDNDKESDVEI
# How it was run: (§4)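 Antibody-capture (ELISA-type) assay: HDAC antibody coated in carbonate/bicarbonate buffer pH 9.4, wells blocked with 5% milk in TBST. HeLa-S3 lysate added at 1 mg/mL for HDAC3, 1 h at 4 °C, then washed. Inhibitor in DMSO preincubated 15 min at RT in HDAC-Glo buffer. HDAC-Glo reagent added, luminescence read after 30-40 min. Concentrations are final. Background = no-antibody well; activity given as % of DMSO control.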
# [19] = target: Histone deacetylase 3 (Homo sapiens) (UniProt O15379); assay: Inhibition of HDAC3 in human HeLa-S3 cell lysates assessed as remaining activity at 2.4 x 10^-5 M preincubated for 15 mins followed by HDAC-Glo substrate addition measured after 30 to 40 mins by […] relative to control; how it was run: as §4
# [20] = target: Histone deacetylase 3 (Homo sapiens) (UniProt O15379); assay: Inhibition of HDAC3 in human HeLa-S3 cell lysates assessed as remaining activity at 1.2 x 10^-5 M preincubated for 15 mins followed by HDAC-Glo substrate addition measured after 30 to 40 mins by […] relative to control; how it was run: as §4
# [21] = target: Histone deacetylase 3 (Homo sapiens) (UniProt O15379); assay: Inhibition of HDAC3 in human HeLa-S3 cell lysates assessed as remaining activity at 6 x 10^-6 M preincubated for 15 mins followed by HDAC-Glo substrate addition measured after 30 to 40 mins by […] relative to control; how it was run: as §4
# [22] = target: Histone deacetylase 3 (Homo sapiens) (UniProt O15379); assay: Inhibition of HDAC3 in human HeLa-S3 cell lysates assessed as remaining activity at 3 x 10^-6 M preincubated for 15 mins followed by HDAC-Glo substrate addition measured after 30 to 40 mins by fluorimetric method relative to control; how it was run: as §4
compound,measurement,setting,value
O=C(CCC(CCCC(=O)Nc1ccccc1)c1ccccc1)NO (configuration not stated),IC50,[1],65 µM
same,Activity,[2],15%
same,Activity,[3],32%
same,Activity,[4],88%
same,Activity,[5],104%
same,Activity,[6],48%
same,Activity,[7],29%
same,Activity,[8],19%
same,Activity,[9],34%
same,Activity,[10],53%
same,Activity,[11],63%
same,Activity,[12],74%
same,Activity,[13],22%
same,Activity,[14],33%
same,Activity,[15],53%
same,Activity,[16],68%
same,Activity,[17],72%
same,Activity,[18],30%
same,Activity,[19],53%
same,Activity,[20],64%
same,Activity,[21],74%
same,Activity,[22],88%
